In ChEMBL document CHEMBL1152541, “Staurosporine tethered peptide ligands that target cAMP-dependent protein kinase (PKA): optimization and selectivity profiling” (Bioorg Med Chem, 2009) one finds Activity data, which are given here for three compounds.

SMILES strings stand for the structures. *1 amine or outer side, *2 acyl side, *3 side chain or, on linkers, in order; H or OH if unused. Where a SMILES comes first, the peptide text is derived from it. Bridges are numbered along the chain shown (N, C = ends). [ ]: non-standard residue; d: D form. The star is where a group is joined. Staurosporine = CO[C@@H]1[C@H](N(C)*)C[C@H]2O[C@]1(C)n1c3ccccc3c3c4c(c5c6ccccc6n2c5c31)C(=O)NC4; Suc = O=C(CCC(=O)[*:2])[*:1]; Dap = NC[C@H](N)C(=O)O; βAla = NCCC(=O)O

In experiment [1] the target is Angiopoietin-1 receptor (Homo sapiens) (UniProt Q02763). Put plainly: Binding affinity to human TIE2 at 500 nM by cell-based competition binding assay relative to control in presence of DTT.
The subject of experiment [2] is Mast/stem cell growth factor receptor Kit (Homo sapiens), P10721 [V559D,T670I]. The experiment can be described thus: Binding affinity to human KIT V559D,T670I mutant at 500 nM by cell-based competition binding assay relative to control in presence of DTT. The method, boiled down: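 Competition binding screen (Ambit) across a panel of 90 kinases, scoring test ligand displacement of each kinase's binding relative to control. The screen ran under reducing conditions with 7.5 mM DTT.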

Experiment [3] addresses Serine/threonine-protein kinase pim-1 (Homo sapiens) (UniProt P11309). Put plainly: Binding affinity to human PIM1 at 200 nM by cell-based competition binding assay relative to control in presence of DTT.
Experiment [4] addresses T1, Activin receptor type-1B (Homo sapiens) (UniProt P36896).
T1 sequence (whole entry): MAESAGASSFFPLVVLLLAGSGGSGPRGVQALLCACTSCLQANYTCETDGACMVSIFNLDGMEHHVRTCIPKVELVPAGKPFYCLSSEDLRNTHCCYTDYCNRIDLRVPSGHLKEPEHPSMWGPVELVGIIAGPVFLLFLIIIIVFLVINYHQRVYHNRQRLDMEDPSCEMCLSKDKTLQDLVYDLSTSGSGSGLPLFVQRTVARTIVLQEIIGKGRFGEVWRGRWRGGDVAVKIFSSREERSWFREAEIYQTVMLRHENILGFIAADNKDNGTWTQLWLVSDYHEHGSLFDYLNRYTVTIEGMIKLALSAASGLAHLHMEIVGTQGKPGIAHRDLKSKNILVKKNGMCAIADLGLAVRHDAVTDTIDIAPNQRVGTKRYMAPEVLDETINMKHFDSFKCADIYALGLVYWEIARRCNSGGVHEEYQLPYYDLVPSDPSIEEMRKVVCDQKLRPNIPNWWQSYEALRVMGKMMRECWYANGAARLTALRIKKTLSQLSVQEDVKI
Put plainly: Binding affinity to human ACVR1B at 200 nM by cell-based competition binding assay relative to control in presence of DTT. An outline of the steps:
(§1)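 Kinase binding profiling ran on a commercial (Ambit) competitive binding screen against a panel of 90 kinases. The screen used reducing conditions with 7.5 mM DTT. To withstand the DTT, the bivalent ligand was tested as its amide isostere, with the disulfide replaced. A staurosporine derivative carrying a 3 β-alanine linker was run as the reference compound.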

For experiment [5], the target named is ALK tyrosine kinase receptor (Homo sapiens) (UniProt Q9UM73). The experiment can be described thus: Binding affinity to human ALK at 200 nM by cell-based competition binding assay relative to control in presence of DTT. The method, boiled down:
as §1

Experiment [6] has as its target T2, Serine/threonine-protein kinase DCLK1 (Homo sapiens) (UniProt O15075).
T2 sequence (whole entry): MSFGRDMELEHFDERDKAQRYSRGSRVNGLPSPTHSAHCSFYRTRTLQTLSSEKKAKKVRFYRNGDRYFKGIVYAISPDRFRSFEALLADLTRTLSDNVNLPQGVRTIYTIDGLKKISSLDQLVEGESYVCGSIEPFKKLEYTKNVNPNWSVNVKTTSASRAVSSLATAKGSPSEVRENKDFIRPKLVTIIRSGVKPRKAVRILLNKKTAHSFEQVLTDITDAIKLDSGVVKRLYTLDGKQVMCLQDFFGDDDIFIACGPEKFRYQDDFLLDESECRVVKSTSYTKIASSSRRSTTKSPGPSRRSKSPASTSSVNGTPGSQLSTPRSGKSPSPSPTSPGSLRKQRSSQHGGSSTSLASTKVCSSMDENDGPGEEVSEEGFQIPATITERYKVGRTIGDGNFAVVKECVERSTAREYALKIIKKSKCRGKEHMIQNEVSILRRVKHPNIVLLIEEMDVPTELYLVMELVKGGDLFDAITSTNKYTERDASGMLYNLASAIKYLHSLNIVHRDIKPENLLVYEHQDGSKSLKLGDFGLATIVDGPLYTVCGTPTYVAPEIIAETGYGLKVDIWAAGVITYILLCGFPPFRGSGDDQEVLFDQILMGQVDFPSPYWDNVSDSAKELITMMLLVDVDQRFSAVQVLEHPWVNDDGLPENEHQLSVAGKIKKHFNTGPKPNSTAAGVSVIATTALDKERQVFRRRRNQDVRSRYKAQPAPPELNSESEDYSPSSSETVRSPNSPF
Put plainly: Binding affinity to human DCAMKL1 at 50 nM by cell-based competition binding assay relative to control in presence of DTT. The method, boiled down: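 Commercial (Ambit) competitive kinase-binding panel of 90 kinases measured the binding profile. Run under reducing conditions of 7.5 mM DTT. Binding is expressed relative to control.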

Experiment [7] deals with Dual specificity mitogen-activated protein kinase kinase 1 (Homo sapiens) (UniProt Q02750). The experiment can be described thus: Binding affinity to human MEK1 at 50 nM by cell-based competition binding assay relative to control in presence of DTT. The method, boiled down: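 Kinase binding profile from a commercial panel of 90 kinases, run as a competitive binding assay. The panel was screened under reducing conditions of 7.5 mM DTT. Signal was compared with the untreated control.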

For experiment [8], the target named is T3, 3-phosphoinositide-dependent protein kinase 1 (Homo sapiens) (UniProt O15530).
T3 sequence (whole entry): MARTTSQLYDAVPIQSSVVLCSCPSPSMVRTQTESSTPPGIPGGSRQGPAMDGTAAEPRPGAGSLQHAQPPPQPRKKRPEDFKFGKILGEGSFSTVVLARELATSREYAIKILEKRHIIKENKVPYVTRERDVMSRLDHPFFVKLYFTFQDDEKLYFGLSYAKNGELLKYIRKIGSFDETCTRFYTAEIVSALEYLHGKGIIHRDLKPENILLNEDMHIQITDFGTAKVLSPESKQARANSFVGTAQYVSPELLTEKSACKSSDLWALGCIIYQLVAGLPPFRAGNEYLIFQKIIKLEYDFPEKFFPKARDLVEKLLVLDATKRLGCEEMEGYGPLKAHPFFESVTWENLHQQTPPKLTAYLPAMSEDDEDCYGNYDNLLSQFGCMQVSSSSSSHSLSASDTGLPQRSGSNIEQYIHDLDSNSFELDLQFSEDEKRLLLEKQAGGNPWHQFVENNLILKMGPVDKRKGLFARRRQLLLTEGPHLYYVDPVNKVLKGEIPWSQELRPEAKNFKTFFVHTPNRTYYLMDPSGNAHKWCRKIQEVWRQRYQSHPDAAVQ
The experiment can be described thus: Binding affinity to human PDPK1 at 50 nM by cell-based competition binding assay relative to control in presence of DTT.

Experiment [9] has as its target Serine/threonine-protein kinase pim-2 (Homo sapiens) (UniProt Q9P1W9). Put plainly: Binding affinity to human PIM2 at 50 nM by cell-based competition binding assay relative to control in presence of DTT.
Experiment [10] has as its target Vascular endothelial growth factor receptor 2 (Homo sapiens) (UniProt P35968). The experiment can be described thus: Binding affinity to human VEGFR2 at 50 nM by cell-based competition binding assay relative to control in presence of DTT.
The target in experiment [11] is Tyrosine-protein kinase ABL1 (Homo sapiens) (UniProt P00519). Put plainly: Binding affinity to human ABL1 at 50 nM by cell-based competition binding assay relative to control in presence of DTT. An outline of the steps:
as §1

Consider `CO[C@@H]1[C@H](N(C)C(=O)CCC(=O)NCCC(=O)NCCC(=O)NCCC(N)=O)C[C@H]2O[C@]1(C)n1c3ccccc3c3c4c(c5c6ccccc6n2c5c31)C(=O)NC4`, for which the Activity was determined as 38% in experiment [1] and 4.8% in experiment [2].
As for `CO[C@@H]1[C@H](N(C)C(=O)CCC(=O)NCCC(=O)NCCC(=O)NCCC(=O)NCCC(=O)NCCC(=O)NCCC(=O)NCCC(=O)N[C@H]2CSSC[C@@H](C(=O)NCC(N)=O)NC(=O)CNC(=O)[C@H](Cc3ccccc3)NC(=O)[C@H](C(C)C)NC(=O)[C@H](CCCNC(=N)N)NC(=O)[C@H](Cc3ccccc3)NC(=O)[C@H](C(C)C)NC2=O)C[C@H]2O[C@]1(C)n1c3ccccc3c3c4c(c5c6ccccc6n2c5c31)C(=O)NC4` ({Staurosporine-Suc-βAla-βAla-βAla-βAla-βAla-βAla-βAla}-CVFRVFGCG-NH2; disulfide 1-8), the Activity was found to be 53% in experiment [3], 95% in experiment [4] and 60% in [5].
With `CO[C@@H]1[C@H](N(C)C(=O)CCC(=O)NCCC(=O)NCCC(=O)NCCC(=O)NCCC(=O)NCCC(=O)NCCC(=O)NCCC(=O)N[C@H]2CNC(=O)C[C@@H](C(N)=O)NC(=O)CNC(=O)[C@H](Cc3ccccc3)NC(=O)[C@H](C(C)C)NC(=O)[C@H](CCCNC(=N)N)NC(=O)[C@H](Cc3ccccc3)NC(=O)[C@H](C(C)C)NC2=O)C[C@H]2O[C@]1(C)n1c3ccccc3c3c4c(c5c6ccccc6n2c5c31)C(=O)NC4` ({Staurosporine-Suc-βAla-βAla-βAla-βAla-βAla-βAla-βAla}-[Dap]VFRVFGD-NH2; lactam 1-8), the Activity in experiment [6] came out at 95%; in [7], 95%; in experiment [8], 48%; in [9], 100%; in experiment [10] it was 91%; in experiment [11], 94%.
